High-throughput results deposited in PubChem by several laboratories.
In the library only some 2% were active in any assay of this set; here they are far more common.
SR-BI DiI inh: mouse SR-BI HDL lipid transfer inhibition; Q61009; ldlA[mSR-BI] CHO cells, DiI-HDL uptake fluorescence, 3 h; inhibition, % at 12.5 µM; hit rate 0.96% among 320,000;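 active = mean replicate inhibition of at least 70% and a set share of replicates each scoring 70 or more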;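 also: 0% = median of neutral control wells and 100% = median of positive control wells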
NSD2 HMT inh: inhibitors of human histone methyltransferase NSD2; inhibition, % at 12.5 µM; O96028; NSD2 peptide methylation, AlphaScreen, 120 min; hit rate 0.54% among 310,000; in the data active = inhibition above about 50%
Target sequence (O96028 whole entry, looked up): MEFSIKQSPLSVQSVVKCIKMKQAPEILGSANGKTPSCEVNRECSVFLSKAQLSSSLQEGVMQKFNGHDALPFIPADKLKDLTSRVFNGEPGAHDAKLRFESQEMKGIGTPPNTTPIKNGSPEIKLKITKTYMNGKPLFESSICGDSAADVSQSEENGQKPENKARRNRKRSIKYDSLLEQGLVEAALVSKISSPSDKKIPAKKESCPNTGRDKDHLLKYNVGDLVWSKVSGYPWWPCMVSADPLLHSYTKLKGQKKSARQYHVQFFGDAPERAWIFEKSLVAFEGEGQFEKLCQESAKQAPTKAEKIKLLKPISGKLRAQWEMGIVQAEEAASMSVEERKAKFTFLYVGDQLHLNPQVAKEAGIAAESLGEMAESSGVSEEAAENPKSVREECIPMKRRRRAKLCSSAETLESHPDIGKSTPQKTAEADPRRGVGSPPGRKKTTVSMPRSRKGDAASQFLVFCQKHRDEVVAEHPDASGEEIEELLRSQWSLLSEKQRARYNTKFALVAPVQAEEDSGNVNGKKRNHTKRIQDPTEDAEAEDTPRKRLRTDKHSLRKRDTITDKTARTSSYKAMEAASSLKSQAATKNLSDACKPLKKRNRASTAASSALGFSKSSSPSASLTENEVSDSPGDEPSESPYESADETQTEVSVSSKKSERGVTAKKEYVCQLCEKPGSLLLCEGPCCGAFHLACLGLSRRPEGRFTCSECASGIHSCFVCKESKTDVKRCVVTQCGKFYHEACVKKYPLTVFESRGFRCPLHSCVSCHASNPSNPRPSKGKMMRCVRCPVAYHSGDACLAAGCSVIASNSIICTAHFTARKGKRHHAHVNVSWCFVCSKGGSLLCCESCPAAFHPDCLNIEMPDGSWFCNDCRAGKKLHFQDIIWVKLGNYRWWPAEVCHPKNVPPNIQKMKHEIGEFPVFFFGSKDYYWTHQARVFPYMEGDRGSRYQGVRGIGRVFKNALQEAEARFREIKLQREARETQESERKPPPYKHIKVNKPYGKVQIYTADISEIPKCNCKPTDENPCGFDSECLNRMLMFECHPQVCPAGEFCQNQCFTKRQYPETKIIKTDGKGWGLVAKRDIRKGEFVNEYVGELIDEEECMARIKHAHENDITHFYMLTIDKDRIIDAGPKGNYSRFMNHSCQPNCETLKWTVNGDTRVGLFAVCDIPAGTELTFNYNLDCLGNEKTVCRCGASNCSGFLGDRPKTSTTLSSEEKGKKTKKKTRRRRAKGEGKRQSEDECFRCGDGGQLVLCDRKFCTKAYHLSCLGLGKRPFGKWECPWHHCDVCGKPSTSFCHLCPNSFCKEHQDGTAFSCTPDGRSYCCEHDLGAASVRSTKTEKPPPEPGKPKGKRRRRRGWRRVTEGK
ARNT TACC3 PPI: disrupts binding between human ARNT and TACC3; hit rate 0.66% among 390,000; inhibition, % at 9.99 µM; AlphaScreen His-ARNT PAS-B/GST-TACC3 binding, luminescence; TACC3 fragment carries E629A point mutation;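 active = mean inhibition of replicates at least 50% and at least half of replicates each reaching 50%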;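 also: 0% = complete ARNT plus TACC3 wells and 100% = ARNT alone without TACC3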
SR-BI DiI-HDL act: enhances SR-BI lipid uptake from DiI-HDL; CHO ldlA[mSR-BI] cells, DiI-HDL uptake fluorescence, 3 h; 100 = double the neutral-control signal; activation, % at 12.5 µM; hit rate 0.096% among 320,000; AID 504775;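 active = mean replicate activation of at least 60% and every replicate at or above 60%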;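 also: 0% = median plate neutral-control signal and 100% = twice that signal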
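Assay system: LDL receptor-deficient CHO ldlA cells overexpressing murine SR-BI / Medium: BSA-supplemented, HEPES-buffered Ham's F12, pH 7.4 / Probe or stimulus: DiI-labelled HDL at 10 µg/mL final / Timing: compound with DiI-HDL co-incubation, 3 h at 37 °C / Technique: bottom-read cell fluorescence after medium removal, ex 550/em 595 nm / Measure: HDL uptake via cellular fluorescence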
XiGFP reactiv: reactivates the inactive X chromosome in mouse fibroblasts; XiGFP mouse fibroblasts, % GFP-positive cells imaging, 3 d; cells co-treated with 5-aza-dC sensitizer; scaled so ellipticine positive control = 100%; activation, % at 7.58 µM; hit rate 0.055% among 360,000; AID 743238;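 active = mean normalized replicate activation at least 10% and every replicate at or above 10%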;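 also: 0% = median of on-plate neutral control wells and 100% = ellipticine 6 µM median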
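Assay system – SV40-immortalized XiGFP fibroblast cells, line 68-5-11 · Buffer or medium – DMEM supplemented with 5-aza-dC as sensitizing agent · Dosing – one concentration, pinned · Benchmarks – positive control ellipticine, 6 µM final · Times – 3 days compound exposure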
HGIII-sPLA2 inh: Inhibits HGIII-sPLA2 liposome hydrolysis, primary screen; hit rate 0.56% among 370,000; inhibition, % at 12.2 µM; QFRET BODIPY PC-A2 liposome hydrolysis, fluorescence; Q9NZ20;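 active = inhibition above mean plus 3 SD of compounds lying within the high and low control bounds, cut at about 19% in these data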;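 also: 0% = median of test compound wells and 100% = no enzyme DMSO wells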
Numbers without * were called inactive.

O=C(CN1C(=O)c2cccc3cccc1c23)N1CCN(Cc2ccc3c(c2)OCO3)CC1 was read as SR-BI DiI inh 15.6, NSD2 HMT inh 27.3, ARNT TACC3 PPI -0.2, SR-BI DiI-HDL act -15.6 and HGIII-sPLA2 inh -6.6.
For C=CCn1c(SCC(=O)Nc2c(C)n(C)n(-c3ccccc3)c2=O)nnc1-c1cccnc1 the results were SR-BI DiI inh 4.3, NSD2 HMT inh -0.6, ARNT TACC3 PPI -14.8, SR-BI DiI-HDL act -4.3, XiGFP reactiv 0.0 and HGIII-sPLA2 inh 6.6.
`COc1cccc(/C=N/Nc2cc(N3CCOCC3)ncn2)c1O` gave SR-BI DiI inh 9.2, NSD2 HMT inh 1.0, ARNT TACC3 PPI 48.5*, SR-BI DiI-HDL act -9.2, XiGFP reactiv 0.0 and HGIII-sPLA2 inh -5.6.
For CCCCc1ccc(N=N/C(C(=O)Nc2cc(OC)c(NC(C)=O)cc2OC)=C(/C)O)cc1 the results were SR-BI DiI inh 87.1*, NSD2 HMT inh 0.8, ARNT TACC3 PPI -9.1, SR-BI DiI-HDL act -87.1, XiGFP reactiv 0.0 and HGIII-sPLA2 inh -2.0.
`CS(=O)(=O)NCCCNc1ccc(Cl)cc1[N+](=O)[O-]` gave SR-BI DiI inh -15.6, NSD2 HMT inh 7.9, ARNT TACC3 PPI -12.3, SR-BI DiI-HDL act 15.6 and HGIII-sPLA2 inh 1.1.
`C[C@@H]1CCCCO[C@@H](CN(C)C(=O)Cc2ccccc2)[C@H](C)CN([C@H](C)CO)C(=O)c2cc(N(C)C)ccc2O1` gave XiGFP reactiv -0.2.
CCOC(=O)/C(=C\C=C1/Sc2cc(OCC)c(OCC)cc2N1CC)C(C)=O was read as SR-BI DiI inh 78.3*, NSD2 HMT inh 2.0, ARNT TACC3 PPI 50.5*, SR-BI DiI-HDL act -78.3, XiGFP reactiv 2.5 and HGIII-sPLA2 inh -49.2.
For O=C(Cc1cccs1)N1CCN(S(=O)(=O)c2ccc(Br)cc2)CC1 the results were SR-BI DiI inh -195.0, NSD2 HMT inh 0.1, SR-BI DiI-HDL act 195.0*, XiGFP reactiv 0.7 and HGIII-sPLA2 inh -3.5.
Cc1cccc(C(=O)Nc2nnc(C3=COCCO3)o2)c1 was read as SR-BI DiI inh -5.5, NSD2 HMT inh 4.4, ARNT TACC3 PPI 55.3*, SR-BI DiI-HDL act 5.5, XiGFP reactiv -0.1 and HGIII-sPLA2 inh 8.2.
`CCN1/C(=C/c2ccc3cc(C)ccc3[n+]2CC)Sc2cc(C)ccc21` gave SR-BI DiI inh 57.7, NSD2 HMT inh 37.9, ARNT TACC3 PPI 9.2, SR-BI DiI-HDL act -57.7, XiGFP reactiv 101.5* and HGIII-sPLA2 inh -2.9.
For CCOC(=O)[C@H]1[C@H]2COc3ccc(OC)cc3[C@@H]2N2C(=O)c3ccc(C)cc3NC(=O)[C@@]12C the results were SR-BI DiI inh -11.6, ARNT TACC3 PPI -2.4, SR-BI DiI-HDL act 11.6, XiGFP reactiv 0.0 and HGIII-sPLA2 inh -2.8.
Screening O=C(CCCN1C(=O)/C(=C\c2cccs2)SC1=S)Nc1ccc(C(=O)O)cc1 returned SR-BI DiI inh -6.6, NSD2 HMT inh 13.1, SR-BI DiI-HDL act 6.6, XiGFP reactiv 0.0 and HGIII-sPLA2 inh -6.1.
CCCNC(=O)N1C[C@H](C)[C@H](OC)CN(C)C(=O)c2cc(NC(C)=O)ccc2OC[C@H]1C was read as ARNT TACC3 PPI -3.8 and XiGFP reactiv 0.3.
For COc1ccc(NC(=O)Cn2c(=O)n(CC(=O)NCc3ccco3)c(=O)c3ccccc32)cc1OC the results were SR-BI DiI inh -46.8, NSD2 HMT inh 0.1, ARNT TACC3 PPI 5.0, SR-BI DiI-HDL act 46.8 and HGIII-sPLA2 inh 1.7.
For Cc1ccc2[nH]c(C(=O)N/N=C/c3ccccc3O)c(C)c2c1 the results were SR-BI DiI inh 132.1*, NSD2 HMT inh 0.1, ARNT TACC3 PPI -1.2, SR-BI DiI-HDL act -132.1, XiGFP reactiv 0.0 and HGIII-sPLA2 inh 15.1.
For O=C(O)/C=C/C(=O)Nc1ccc2c(c1)C(=O)c1ccccc1C2=O the results were SR-BI DiI inh -9.7, ARNT TACC3 PPI 47.6*, SR-BI DiI-HDL act 9.7, XiGFP reactiv 0.0 and HGIII-sPLA2 inh 17.7.
For O=C(NCC(=O)N(c1cccc(F)c1)C(C(=O)NC1CCCC1)c1ccncc1)c1cccs1 (configuration not stated) the results were SR-BI DiI inh -3.8, NSD2 HMT inh 0.5, ARNT TACC3 PPI -9.0, SR-BI DiI-HDL act 3.8, XiGFP reactiv 0.1 and HGIII-sPLA2 inh 9.3.
